Assay outcomes from PubChem.
Rows were chosen to be rich in hits. Some 2.3% of all compounds tested hit in one or more screens of this group.
MEKK3 PB1 HTS: raises or lowers MEK5 binding to the human MEKK3 PB1 domain; bead-based flow cytometry, Alexa488-MEK5 binding to MEKK3; actives lie on both sides; 0 = blocked by unlabeled MEK5, 100 = vehicle; binding response (% of control), % at 10 µM; 1.4% of 290,000 active;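 active means binding response more than 3 SD above or below the average of its plate-row segment, actives on both sides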;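 further: Alexa488 bead fluorescence after subtracting the streptavidin-only scavenger bead signal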
Target sequence (Q99759 whole entry, looked up, the tested form may be a part): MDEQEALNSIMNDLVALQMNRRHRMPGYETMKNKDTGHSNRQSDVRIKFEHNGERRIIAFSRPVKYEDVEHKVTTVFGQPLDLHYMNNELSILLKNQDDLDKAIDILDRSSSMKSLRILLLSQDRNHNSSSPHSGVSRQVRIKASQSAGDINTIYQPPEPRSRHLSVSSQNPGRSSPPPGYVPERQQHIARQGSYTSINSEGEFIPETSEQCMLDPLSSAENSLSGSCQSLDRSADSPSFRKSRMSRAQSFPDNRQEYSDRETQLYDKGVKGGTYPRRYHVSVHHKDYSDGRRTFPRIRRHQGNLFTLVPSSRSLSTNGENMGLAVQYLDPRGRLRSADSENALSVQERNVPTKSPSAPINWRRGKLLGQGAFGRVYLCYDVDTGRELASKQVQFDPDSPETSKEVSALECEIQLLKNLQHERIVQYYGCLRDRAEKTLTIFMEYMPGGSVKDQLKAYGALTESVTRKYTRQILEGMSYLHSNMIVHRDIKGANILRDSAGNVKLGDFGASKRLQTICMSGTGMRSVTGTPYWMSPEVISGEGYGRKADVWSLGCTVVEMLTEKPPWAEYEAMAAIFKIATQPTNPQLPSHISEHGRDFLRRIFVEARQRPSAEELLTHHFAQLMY
MEKK2 WT-MEK5: raises or lowers MEK5 binding to wildtype human MEKK2 PB1 domain; Q9Y2U5; bead flow cytometry, Alexa488-MEK5 binding to MEKK2 WT; actives lie on both sides; binding response (% of control), % at 10 µM; 1.1% of 290,000 active; AID 1531; in the data active means binding response below about 67% or above about 130%
Arr AP2 block: inhibitors of human beta-arrestin and AP2 interaction. FITC-arrestin peptide / GST-AP2 beads, flow cytometry; AP2 beta2 appendage carries R879A mutation. inhibition, % at 10 µM. 0.31% of 340,000 active;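 active means inhibition above a set limit, near 3 SD of compounds lacking own fluorescence, cut at about 54% in these data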;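 further: plate controls were DMSO wells for no effect and 5 µM unlabelled arrestin peptide for full effect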
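System: GST-AP2 R879A glutathione beads | Also added: FITC-arrestin peptide, 50 nM | Times: 12 min plus 1 h, RT | Signal: Bead flow cytometry, FITC channel | Buffer or medium: PBS with 0.05% Tween 20 and 0.1% BSA | Read-out basis: Percent drop in bead-associated FITC signal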
MEKK2 mut-MEK5: signal of MEK5 binding to mutant human MEKK2 PB1 domain | percent response, % at 10 µM | AID 1530 | bead flow cytometry, Alexa488-MEK5 binding to MEKK2 mutant | 0.35% of 290,000 active; in the data active means percent response above about 24%, passing the limit was not always enough
MEKK2wt confirm: raises or lowers MEK5 binding to wildtype human MEKK2, retest. AID 1892. binding response (% of control), % at 10 µM. 2.4% of 5,900 active. shares compounds with MEKK3 PB1 HTS. bead flow cytometry, Alexa488-MEK5 binding to MEKK2 WT; actives lie on both sides; in the data active means binding response below about 16% or above about 210%; inactive means in between
MEKK2mut-MEK5: signal of MEK5 binding to mutant human MEKK2, retest. shares compounds with MEKK3 PB1 HTS. bead flow cytometry, Alexa488-MEK5 binding to MEKK2 mutant. percent response, % at 10 µM. 2% of 5,900 active. AID 1893; in the data active means percent response mostly above about 71%, no sharp cut-off; inactive means mostly below about 38%;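 further: higher means compound restores mutant binding toward wildtype level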
MEKK3-MEK5 inh: MEKK3-MEK5 PB1 inhibition, single concentration confirmation; shares compounds with MEKK3 PB1 HTS; bead flow cytometry, Alexa488-MEK5 binding to MEKK3; active compounds read low; binding response (% of control), % at 10 µM; 1.8% of 5,900 active; AID 1894;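 active means binding response below 72% of control, or above a set upper limit, though filed actives all read lower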;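 further: 100% = DMSO only wells and 0% = binding blocked by excess unlabeled MEK5; lower values mean stronger disruption of MEK5 binding to MEKK3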
* hit, by the source's call; . = no result given; [ ] = remark or other dose.

SMILES	MEKK3 PB1 HTS	MEKK2 WT-MEK5	Arr AP2 block	MEKK2 mut-MEK5	MEKK2wt confirm	MEKK2mut-MEK5	MEKK3-MEK5 inh
CC1CCCC(NC(=O)COC(=O)c2sc3ccccc3c2Cl)C1C (stereo not given)	135.0*	110.0	-4.7	1.0	99.0	0.0	100.0
CC1CCN(C2CCN(S(=O)(=O)c3ccc(C(F)(F)F)cc3)CC2)CC1	100.0	103.0	15.7	8.0	.	.	.
Cc1ccc2nc(Cl)c(CN(C(=O)c3cnccn3)C3CCCCC3)cc2c1	2.0*[inhibitor]	-2.0*[inhibitor]	1.2	-26.0	104.0	0.0	101.0
O=C1c2cccc3cccc(c23)C(=O)N1CCN1CCN(CC(O)COc2ccc3ccccc3c2)CC1 (stereo not given)	111.0	149.0*	0.9	5.0	178.0	43.0	105.0
COc1ccc(CCN2C(=O)C(Oc3ccccc3C)C2c2ccc3c(c2)OCO3)cc1OC (stereo not given)	100.0	100.0	-0.2	3.0	.	.	.
Cc1ccc(C(=O)NC(=S)NCC2CCCO2)cc1[N+](=O)[O-] (stereo not given)	103.0	102.0	8.1	0.0	.	.	.
Cc1cccc2c1-c1sc(C(=O)N3CCCCC3)cc1CO2	97.0	99.0	-1.6	1.0	.	.	.
CSc1cccc(NC(=O)/C=C/c2ccc(Cl)cc2)c1	107.0	146.0*	1.8	10.0	126.0	12.0	107.0
COc1ccc(OC)c(C2C3=C(CCCC3=O)Nc3nnnn32)c1 (stereo not given)	133.0*	107.0	-1.6	0.0	99.0	-3.0	98.0
CC(C)S(=O)(=O)N1CCCC(C(=O)c2cccc(Cl)c2)C1 (stereo not given)	99.0	98.0	15.8	0.0	.	.	.
Cc1cc(NC(=O)COC(=O)COc2ccc3c(c2)CCC3)no1	132.0*	131.0	24.0	11.0	105.0	2.0	104.0
CC(C)Oc1ccc(CN2CCC(n3nccc3NC(=O)C3CC3)CC2)cc1	96.0	106.0	-7.9	6.0	.	.	.
Cc1ccc(NC(=O)CN2CCN(C(=O)c3ccco3)CC2)cc1S(=O)(=O)N(C)C	.	.	-7.7	.	.	.	.
CSCCC(C(=O)OCC(=O)c1ccc(C)c(C)c1)N1C(=O)c2cc(Cl)c(Cl)cc2C1=O (stereo not given)	2.0*[inhibitor]	2.0*[inhibitor]	6.9	-15.0	90.0	-4.0	97.0
CN(C)CCSc1nc(-c2ccccc2)nc2c1CCC2	138.0*	111.0	3.6	1.0	107.0	2.0	103.0
COc1ccccc1-c1ccc(SCc2cccc(F)c2)nn1	101.0	97.0	11.2	-3.0	.	.	.
COc1ccc(C(C)NCCC(c2ccc(OC(C)C)cc2)c2ccccc2OC)cc1 (stereo not given)	110.0	194.0*	10.5	45.0*	180.0	44.0	109.0
CCc1ccc(O)c(N=Cc2ccccc2O)c1	97.0	93.0	9.8	-2.0	.	.	.
CNC(=O)NC(=O)CSc1ccc(NC(C)=O)cc1	128.0*	125.0	12.1	8.0	105.0	3.0	99.0
COc1cc(CNCCc2c[nH]c3ccccc23)ccc1OCc1ccc(F)cc1	106.0	197.0*	-1.5	47.0*	144.0	14.0	87.0
CCCCCOc1ccc(C(C)(O)C(CN2CCOCC2)c2ccccc2)cc1 (stereo not given)	104.0	102.0	14.8	5.0	.	.	.
COc1ccccc1C(=O)NCCC(=O)Nc1cccnc1	73.0*[inhibitor]	80.0	8.8	-13.0	105.0	0.0	102.0
O=C(Nc1ccc([N+](=O)[O-])cc1)/C(=C/c1cccc([N+](=O)[O-])c1)NC(=O)C1CCCCC1	101.0	99.0	11.4	0.0	.	.	.
Cc1c2ccccc2nc2c(F)c(N(C)C)c(F)c(F)c12	145.0*	100.0	8.1	0.0	97.0	-2.0	101.0
CCC(C)NC(=O)CN(c1cc(Cl)ccc1OC)S(C)(=O)=O (stereo not given)	140.0*	114.0	13.4	1.0	99.0	-6.0	99.0
O=C(Cn1cc(CNC(=O)C2CCCCC2)nn1)Nc1cc(C(F)(F)F)ccc1Cl	.	.	5.0	.	.	.	.
COCCn1c(=NC(=O)C(C)(C)C)sc2cc([N+](=O)[O-])ccc21	72.0*[inhibitor]	95.0	-10.9	-1.0	101.0	-1.0	101.0
CS(=O)(=O)Nc1cccc(C2=NN(S(C)(=O)=O)C(c3ccccc3)C2)c1 (stereo not given)	104.0	23.0*	-0.2	37.0	.	.	.
Cc1ccccc1SCC(=O)OCC(=O)N(C)c1c(N)n(Cc2ccccc2)c(=O)[nH]c1=O	.	.	8.5	.	.	.	.
